Screening results from PubChem BioAssay.
The list is not random: actives were taken first. Their share in the collection is about 2.7%.
PAFAH2 inh – inhibitors of human PAFAH2 | recombinant PAFAH2, FP-rhodamine activity probe, fluorescence polarization | inhibition, % at 3.39 µM | 340,000 compounds, 0.99% hits | AID 492956;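 active = inhibition above the mean over all tested compounds plus 3 SD, cut at about 30% in these data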;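 also: inhibitors block probe labeling of enzyme so polarization drops; 0% = enzyme with DMSO and 100% = wells lacking PAFAH2 protein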
PAFAH1B3 inh – blocks human PAF acetylhydrolase 1B catalytic subunit 3; inhibition, % at 3.39 µM; recombinant PAFAH1B3, FP-rhodamine probe, fluorescence polarization; 340,000 compounds, 0.28% hits; Q15102;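 active = inhibition above the screen-wide average of all tested compounds plus 3 SD, cut at about 25% in these data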;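 also: 0% = enzyme with DMSO only and 100% = wells lacking PAFAH1B3 protein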
pPAFAH FP inh – pPAFAH (human) enzyme inhibition | inhibition, % at 3.39 µM | Q13093 | 330,000 compounds, 1.5% hits | recombinant pPAFAH, FP-rhodamine probe fluorescence polarization;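 active = inhibition above the mean inhibition across the screen plus 3 SD, cut at about 25% in these data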;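 also: inhibitors block binding of the rhodamine activity-based probe so polarization drops; 0% = enzyme with DMSO and 100% = wells lacking pPAFAH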
ARFGAP1 inhibitor – inhibitors of rat ARFGAP1; Arfgap1-stimulated ARF1 GTP hydrolysis, GDP FP detection; inhibition, % at 16.5 µM; 360,000 compounds, 0.26% hits; AID 651572;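 active = inhibition above a per-plate limit, mean inhibition of low control wells plus 3 SD, cut at about 25% in these data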;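 also: 0% = DMSO wells with enzyme and 100% = wells lacking Arfgap1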
Target sequence (Q62848 1-136 limits assumed): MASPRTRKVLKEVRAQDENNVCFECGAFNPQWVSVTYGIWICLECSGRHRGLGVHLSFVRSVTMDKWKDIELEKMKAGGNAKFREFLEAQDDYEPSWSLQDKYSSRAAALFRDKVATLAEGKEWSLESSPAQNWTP
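system = rat Arfgap1 catalytic domain, aa 1-136 | technique = FP, GDP Alexa 633 tracer displaced from anti-GDP antibody, 620/688 nm | compound = one concentration, 16.5 µM, DMSO 1.26% | medium = HEPES-based buffer, pH 7.5 | timing = compound-enzyme preincubation 20 min, reaction 120 min, detection 60 min, 25 °C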
PAFAH1B2 FP inh – blocks human PAF acetylhydrolase 1b catalytic subunit 2; P68402; recombinant PAFAH1B2, FP-rhodamine activity probe, fluorescence polarization; inhibition, % at 3.39 µM; 340,000 compounds, 1.2% hits; AID 492953;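 active = inhibition above the mean of all tested compounds plus 3 SD, cut at about 24% in these data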;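 also: 0% = enzyme with DMSO and 100% = wells lacking PAFAH1B2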
Target sequence (P68402 whole entry, looked up): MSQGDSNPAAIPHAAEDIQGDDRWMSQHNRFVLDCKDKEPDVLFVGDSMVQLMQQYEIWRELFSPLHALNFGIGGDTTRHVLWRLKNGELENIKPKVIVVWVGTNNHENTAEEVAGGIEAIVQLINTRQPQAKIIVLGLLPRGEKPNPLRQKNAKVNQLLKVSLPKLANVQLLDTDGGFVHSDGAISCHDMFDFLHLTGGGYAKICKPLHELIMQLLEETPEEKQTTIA
ASAP1 inh – inhibitors of human ASAP1 ArfGAP activity | ASAP1-stimulated ARF1 GTP hydrolysis, GDP FP detection | inhibition, % at 16.5 µM | 360,000 compounds, 0.19% hits | AID 624377; in the data active = inhibition above about 25%;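 also: 0% = vehicle with enzyme and substrate and 100% = no enzyme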
The depositor's hits bear a star; nt = no result given; ! = not confirmed by another sample.

SMILES	PAFAH2 inh	PAFAH1B3 inh	pPAFAH FP inh	ARFGAP1 inhibitor	PAFAH1B2 FP inh	ASAP1 inh
O=c1c2cc(NC(=S)NC3CCCCC3)ccc2nc2n1CCCCC2	6	2	-3	5	28*	4
CCN(C(=O)CSc1cc(-c2ccccc2)c2ccc(OC)cc2n1)C1CCS(=O)(=O)C1 (stereo not drawn)	-4	10	26*	9	3	2
Oc1ccc(C2=Nn3c(nnc3-c3ccco3)SC2)cc1O	49*	50*	32*	9	29*	10
Cc1ccc(NC(=O)C2(c3ccccc3)CCCC2)nc1	3	1	8	1	15	-5
COc1cccc(C2NC(=S)NC(C)=C2C(C)=O)c1 (stereo not drawn)	nt	nt	nt	-6	nt	-11
CSCCC(NS(=O)(=O)c1cccc(C(F)(F)F)c1)C(=O)Nc1ccccc1N1CCCC1 (stereo not drawn)	6	3	10	-7	26*	-6
CC(C)(CNC(=O)c1cccc(NS(=O)(=O)c2ccc(Br)cc2)c1)N1CCOCC1	2	6	7	-3	27*	-8
Cc1ccc(NC(=O)c2ccccc2F)cc1S(=O)(=O)N1CCCCCC1	6	-1	-2	6	0	-12
COc1ccc(Cl)c2sc(N(CCN(C)C)C(=O)C3=COCCO3)nc12	-1	2	nt	-7	-2	4
Cc1c(CC(=O)O)c(=O)oc2c(C)c3occ(-c4ccc(Br)cc4)c3cc12	12	1	12	-12	29*	-5
COc1cc(S(=O)(=O)Nc2ccncc2)ccc1F	6	-6	3	3	8	-2
C/C(N)=C(/C#N)C(=O)COC(=O)CCSc1ccccc1	12	2	8	-8	27*!	0
CCN(CC)S(=O)(=O)c1cccc(C(=O)N/N=C/c2cc(OC)c(O)c(OC)c2)c1	2	-5	7	1	6	11
CCOC(=O)C1=C(c2ccccc2)N=c2s/c(=C\c3ccco3)c(=O)n2C1c1cccs1 (stereo not drawn)	3	8	29*	2	8	5
CC(=O)C1=C(C)N(Cc2ccc(Br)cc2)C(=S)NC1c1ccc(F)cc1 (stereo not drawn)	nt	nt	nt	6	nt	14
O=[N+]([O-])c1ccc(COc2cccc(CO)c2)cc1	nt	nt	nt	-2	nt	-3
COC(=O)c1cc2c(c3c4cc(F)ccc4n(S(=O)(=O)c4ccc(C)cc4)c13)C(=O)N(Cc1ccc(N(C)C)cc1)C2	nt	nt	nt	-4	nt	-9
O=C(COC(=O)CCc1c[nH]c(=O)[nH]1)Nc1ccccc1	34*	-1	2	4	1	-1
Cc1cc(NS(=O)(=O)c2ccc(Nc3nc(-c4ccc(C)c(C)c4)cs3)cc2)no1	25	-2	34*	-11	8	3
COc1cc(/C=N/NC(=O)[C@H](Cc2c[nH]c3ccccc23)NC(=O)OCC(C)C)cc([N+](=O)[O-])c1O	12	6	30*	-16	24*	-2
COc1ccc(-n2c(CSc3ccc(Cl)cc3)n[nH]c2=S)cc1	nt	nt	nt	-14	nt	1
CC(NC(=O)COC(=O)c1ccc2ccccc2n1)C1CC2CCC1C2 (stereo not drawn)	5	9	23	6	-1	5
O=C(CCC(=O)N1CCN(S(=O)(=O)c2ccc(Cl)cc2)CC1)NC1CCCc2ccccc21 (stereo not drawn)	3	-2	3	1	26*	13
COc1ccccc1-c1cc(NC=O)c2ncc(-c3ccc(S(C)(=O)=O)cc3)n2c1	nt	nt	nt	7	nt	3
O=C1C=C(NCc2ccccc2)c2ccccc2C1=O	53*	60*	nt	-5	27*	6
Cc1ccc(S(=O)(=O)NCCCCCC(=O)NCCc2ccccc2)cc1	-1	13	13	-2	30*	-9
O=[N+]([O-])c1ccc(CN2[C@H](COCc3ccccc3)C=CS2(=O)=O)cc1	nt	nt	nt	9	nt	-8
